Assay results published in ChEMBL document CHEMBL1125080, “Potential antipsychotic agents 5. Synthesis and antidopaminergic properties of substituted 5,6-dimethoxysalicylamides and related compounds” (J Med Chem, 1990).
pIC50, pKi: −log10 of the molar value.

Assays:
D(2) dopamine receptor [1] = biological target: T1, D(2) dopamine receptor (Rattus norvegicus, UniProt P61169); test: In vitro ability to inhibit the binding of [3H]spiperone to dopamine receptor D2 in rat striatal membranes.; format: cell membranes, Membrane
D(2) dopamine receptor [2] = biological target: T1, D(2) dopamine receptor; test: Inhibition of [3H]raclopride binding to rat striatal membrane Dopamine receptor D2
Rattus norvegicus [3] = test: Evaluated in vitro for antipsychotic activity (stereotypies) for the block of apomorphine induced response after ip administration 60 min prior to apomorphine (1 mg/kg sc); format: functional
Summary of the method: (§1)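 Male Sprague-Dawley rats (270–325 g) received compound ip, in saline or in acetic acid plus distilled water, 60 min before apomorphine HCl (1 mg/kg sc, neck). Hyperactivity and stereotypies were scored 5, 20, 40 and 60 min after apomorphine.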

Rattus norvegicus [4] = test: Evaluated in vitro for antipsychotic activity (hyperactivity) for the block of apomorphine induced response after ip administration 60 min prior to apomorphine (1 mg/kg sc); format: functional; summary of the method: as §1
Rattus norvegicus [5] = test: Catalepsy interval defined as the time required for both fore limbs to be removed from the bar when administered intraperitoneally; format: functional; details: ip
Summary of the method: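 Rats given test compound ip, then tested on a horizontal bar (1.5 cm diameter, 7 cm above cage floor) at 20, 40, 60, 90, 120 and 240 min after injection. A saline control group was tested the same way. An animal counted as cataleptic if it held ≥ 15 s. The proportion cataleptic at each dose gave dose-response curves, and ED50 came from probit analysis.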

Rattus norvegicus [6] = test: Dose which blocks the hypothermic effect of apomorphine by 50% against Sprague-Dawley rats when administered intraperitoneally; format: functional; details: ip
Summary of the method: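 Sprague-Dawley rats (n = 6 per group) were pretreated ip with saline or compound 60 min before apomorphine HCl (1 mg/kg sc). Core temperature was taken by rectal probe before dosing, before apomorphine and 15 min after it. Mean changes were expressed as percent of control.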

T1 sequence (P61169 whole entry): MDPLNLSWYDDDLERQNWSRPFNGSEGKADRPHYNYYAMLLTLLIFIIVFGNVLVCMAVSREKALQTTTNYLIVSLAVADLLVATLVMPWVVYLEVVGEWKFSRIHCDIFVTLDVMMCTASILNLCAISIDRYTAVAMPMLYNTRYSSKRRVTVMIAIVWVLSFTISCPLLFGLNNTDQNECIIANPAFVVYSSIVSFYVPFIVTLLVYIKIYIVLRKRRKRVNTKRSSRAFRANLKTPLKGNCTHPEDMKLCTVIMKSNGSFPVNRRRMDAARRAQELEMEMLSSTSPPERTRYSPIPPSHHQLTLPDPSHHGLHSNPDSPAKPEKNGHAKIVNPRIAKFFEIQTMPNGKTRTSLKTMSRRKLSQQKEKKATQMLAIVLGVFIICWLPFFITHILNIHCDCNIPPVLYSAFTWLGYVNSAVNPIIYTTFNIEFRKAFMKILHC

With `CCc1cc(OC)c(OC)c(C(=O)NC[C@@H]2CCCN2CC)c1OC` the pIC50 (D(2) dopamine receptor [1]) was 6.09.

Compound `CCN1CCC[C@H]1CNC(=O)c1c(O)c(OC)cc(Br)c1OC` has a pKi (D(2) dopamine receptor [2]) of 8.08, a pIC50 (D(2) dopamine receptor [1]) of 7.17 and an ED50 (Rattus norvegicus [3]) of 12 µmol/kg. The ED50 (Rattus norvegicus [4]) was 1.3 µmol/kg.

`CCN1CCC[C@H]1CNC(=O)c1c(O)ccc(O)c1OC` was tested, and the pIC50 (D(2) dopamine receptor [1]) was 7.25.

With `CCN1CCC[C@H]1CNC(=O)c1c(O)c(Cl)cc(OC)c1OC` the pKi (D(2) dopamine receptor [2]) was 10.06 and the pIC50 (D(2) dopamine receptor [1]) was 8.77.

`CCN1CCC[C@H]1CNC(=O)c1c(N)c(Br)cc(OC)c1OC` showed a pIC50 (D(2) dopamine receptor [1]) of 7.68.

`C=CCN1CCC[C@H]1CNC(=O)c1c(O)c(OC)cc(Br)c1OC` gave a pIC50 (D(2) dopamine receptor [1]) of 7.36.

With `CCCc1cc(OC)c(OC)c(C(=O)NC[C@@H]2CCCN2CC)c1O.O=C(O)/C(O)=C(\O)C(=O)O` the pKi (D(2) dopamine receptor [2]) was 10.64.

Compound `CCN1CCC[C@H]1CNC(=O)c1c(OC)ccc(OC)c1O` has a pIC50 (D(2) dopamine receptor [1]) of 6.69.

Work on `CCc1cc(OC)c(O)c(C(=O)NC[C@@H]2CCCN2CC)c1OC` yielded a pIC50 (D(2) dopamine receptor [1]) of 7.72.

Work on `CCN1CCC[C@H]1CNC(=O)c1c(O)c(OC)cc(Cl)c1OC` yielded a pIC50 (D(2) dopamine receptor [1]) of 7.15.

With `CCN1CCC[C@H]1CNC(=O)c1c(OC)c(Br)cc(OC)c1OC` the pIC50 (D(2) dopamine receptor [1]) was 5.76.

With `CCN1CCC[C@H]1CNC(=O)c1c(OC)c(Cl)cc(OC)c1OC` the pIC50 (D(2) dopamine receptor [1]) was 6.38.

`CCc1cc(OC)c(OC)c(C(=O)NC[C@@H]2CCCN2CC)c1O` was tested, and the pKi (D(2) dopamine receptor [2]) was 10.48 and the pIC50 (D(2) dopamine receptor [1]) was 9.11.

With `CCCc1cc(OC)c(OC)c(C(=O)NC[C@@H]2CCCN2CC)c1OC` the pIC50 (D(2) dopamine receptor [1]) was 5.53.

Work on `CCN1CCC[C@@H]1CNC(=O)c1c(O)c(OC)cc(Br)c1OC` yielded a pIC50 (D(2) dopamine receptor [1]) of 5.21.

For `CCN1CCC[C@@H]1CNC(=O)c1c(O)c(Br)cc(OC)c1OC`, the pKi (D(2) dopamine receptor [2]) was 8.18, the pIC50 (D(2) dopamine receptor [1]) was 7.10 and the ED50 (Rattus norvegicus [3]) was 5.3 µmol/kg. The ED50 (Rattus norvegicus [4]) was 12.6 µmol/kg.

`CCN1CCC[C@H]1CNC(=O)c1c(O)ccc(OC)c1OC` showed a pKi (D(2) dopamine receptor [2]) of 9.12.

`CCN1CCC[C@H]1CNC(=O)c1c(O)c(Br)cc(N)c1OC` showed a pIC50 (D(2) dopamine receptor [1]) of 7.48.

Work on `CCN1CCC[C@H]1CNC(=O)c1c(O)c(Br)cc(O)c1OC` yielded a pIC50 (D(2) dopamine receptor [1]) of 8.72.

`CCN1CCC[C@H]1CNC(=O)c1c(O)c(Br)cc(OC)c1OC` was tested, and the ED50 (Rattus norvegicus [5]) was 0.14 µmol/kg, the pKi (D(2) dopamine receptor [2]) was 10.19 and the ED50 (Rattus norvegicus [6]) was 0.005 µmol/kg.

`CCc1cc(Cl)c(OC)c(C(=O)NC[C@@H]2CCCN2CC)c1O` [ETICLOPRIDE] was tested, and the ED50 (Rattus norvegicus [5]) was 0.74 µmol/kg, the ED50 (Rattus norvegicus [6]) was 0.09 µmol/kg and the ED50 (Rattus norvegicus [3]) was 0.19 µmol/kg. For the same compound, the ED50 (Rattus norvegicus [4]) was 0.015 µmol/kg.

`O=C(CCCN1CCC(O)(c2ccc(Cl)cc2)CC1)c1ccc(F)cc1` [HALOPERIDOL] gave an ED50 (Rattus norvegicus [5]) of 0.9 µmol/kg, an ED50 (Rattus norvegicus [6]) of 0.35 µmol/kg and an ED50 (Rattus norvegicus [3]) of 0.27 µmol/kg. For the same compound, the ED50 (Rattus norvegicus [4]) was 0.37 µmol/kg.

With `CCN1CCC[C@H]1CNC(=O)c1cc(S(N)(=O)=O)ccc1OC` [LEVOSULPIRIDE] the ED50 (Rattus norvegicus [5]) was 280 µmol/kg, the ED50 (Rattus norvegicus [6]) was 8 µmol/kg and the ED50 (Rattus norvegicus [3]) was 290 µmol/kg. For the same compound, the ED50 (Rattus norvegicus [4]) was 55 µmol/kg.

Compound `CCN1CCC[C@H]1CNC(=O)c1c(O)c(Cl)cc(Cl)c1OC` [RACLOPRIDE] has an ED50 (Rattus norvegicus [5]) of 11 µmol/kg and an ED50 (Rattus norvegicus [6]) of 0.2 µmol/kg.
